B1: Acetylcholinesterase (Homo sapiens), P22303 (protein)
chain: MRPPQCLLHTPSLASPLLLLLLWLLGGGVGAEGREDAELLVTVRGGRLRGIRLKTPGGPVSAFLGIPFAEPPMGPRRFLPPEPKQPWSGVVDATTFQSVCYQYVDTLYPGFEGTEMWNPNRELSEDCLYLNVWTPYPRPTSPTPVLVWIYGGGFYSGASSLDVYDGRFLVQAERTVLVSMNYRVGAFGFLALPGSREAPGNVGLLDQRLALQWVQENVAAFGGDPTSVTLFGESAGAASVGMHLLSPPSRGLFHRAVLQSGAPNGPWATVGMGEARRRATQLAHLVGCPPGGTGGNDTELVACLRTRPAQVLVNHEWHVLPQESVFRFSFVPVVDGDFLSDTPEALINAGDFHGLQVLVGVVKDEGSYFLVYGAPGFSKDNESLISRAEFLAGVRVGVPQVSDLAAEAVVLHYTDWLHPEDPARLREALSDVVGDHNVVCPVAQLAGRLAAQGARVYAYVFEHRASTLSWPLWMGVPHGYEIEFIFGIPLDPSRNYTAEEKIFAQRLMRYWANFARTGDPNEPRDPKAPQWPPYTAGAQQYVSLDLRPLEVRRGLRAQACAFWNRFLPKLLSATDTLDEAERQWKAEFHRWSSYMVHWKNQFDHYSKQDRCSDL

Key:
[1] = Octanol-water partition coefficient, log P of the compound at pH 7.4 by shake flask method; format: physicochemical
How it was run: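 Shake flask partition between octanol and PBS (pH 7.4). Mixture shaken at 37 °C overnight, then centrifuged at 2000 rpm for 20 min. Phases analysed by C18 HPLC with methanol-0.1% TEA (85:15, v/v) at 1.0 mL/min and 32 °C, detection at 322 nm. Run in triplicate, log P calculated.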

[2] = species: Homo sapiens; assay: Selectivity index, ratio of IC50 for butyrylcholinesterase (unknown origin) to IC50 for acetylcholinesterase (unknown origin)
[3] = target: T1, Acetylcholinesterase (Homo sapiens, UniProt P22303); assay: Competitive inhibition of acetylcholinesterase (unknown origin) using acetylthiocholine iodide as substrate by Michaelis-Menten plot analysis
[4] = target: T1, Acetylcholinesterase; assay: Inhibition of acetylcholinesterase (unknown origin) using acetylthiocholine iodide as substrate after 25 mins by Ellmann method
How it was run: (§1)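 Modified Ellman assay, triplicate. Compounds dissolved in Tween 80, diluted with water to five concentrations. Mix: enzyme […], substrate (acetylthiocholine iodide or butyrylthiocholine iodide) and test compound in phosphoric acid buffer, pH 8.0, 0.1 mol/L. Incubated 25 min at 30 °C, then terminated. IC50 reported as mean ± SD of three experiments.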

[5] = Inhibition of carboxylesterase (unknown origin) using 4-nitrophenyl acetate as substrate by UV-Vis spectrophotometer; parameters: species or system Homo sapiens
How it was run: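 Read-out was 4-nitrophenol released by CaE hydrolysis of 1.0 mmol/L 4-nitrophenyl acetate, measured at 405 nm. Reactions ran in 100 mmol/L potassium phosphate buffer, pH 8.0, at 25 °C. CaE activity was taken as proportional to 4-nitrophenol concentration.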

[6] = target: Cholinesterase (Homo sapiens, UniProt P06276); assay: Inhibition of butyrylcholinesterase (unknown origin) using butyrylthiocholine iodide as substrate after 25 mins by Ellmann method; how it was run: as §1
[7] = target: T1, Acetylcholinesterase; assay: Noncompetitive inhibition of acetylcholinesterase (unknown origin) using acetylthiocholine iodide as substrate by Michaelis-Menten plot analysis
[8] = target: T1, Acetylcholinesterase; assay: Potency index, ratio of rivastigmine IC50 to compound IC50 for acetylcholinesterase (unknown origin)
[9] = compound: COc1cc(/C=C/C(=O)Nc2ccccc2)ccc1OCCCCCCN1CCCCC1; assay: Mixed type inhibition of acetylcholinesterase (unknown origin) assessed as enzyme Vmax at 0.82 uM using acetylthiocholine iodide as substrate by Michaelis-Menten plot analysis (reference value: 0.027 deltaA/min); details: Homo sapiens
[10] = compound: COc1cc(/C=C/C(=O)Nc2ccccc2)ccc1OCCCCCCN1CCCCC1; assay: Mixed type inhibition of acetylcholinesterase (unknown origin) assessed as Km for substrate at 0.18 uM using acetylthiocholine iodide as substrate by Michaelis-Menten plot analysis (reference value: 5.99 mM); details: Homo sapiens
[11] = compound: COc1cc(/C=C/C(=O)Nc2ccccc2)ccc1OCCCCCCN1CCCCC1; assay: Mixed type inhibition of acetylcholinesterase (unknown origin) assessed as Km for substrate at 0.82 uM using acetylthiocholine iodide as substrate by Michaelis-Menten plot analysis (reference value: 5.99 mM); details: Homo sapiens
[12] = compound: COc1cc(/C=C/C(=O)Nc2ccccc2)ccc1OCCCCCCN1CCCCC1; assay: Mixed type inhibition of acetylcholinesterase (unknown origin) assessed as Km for substrate at 0.41 uM using acetylthiocholine iodide as substrate by Michaelis-Menten plot analysis (reference value: 5.99 mM); details: Homo sapiens
[13] = compound: COc1cc(/C=C/C(=O)Nc2ccccc2)ccc1OCCCCCCN1CCCCC1; assay: Mixed type inhibition of acetylcholinesterase (unknown origin) assessed as enzyme Vmax at 0.41 uM using acetylthiocholine iodide as substrate by Michaelis-Menten plot analysis (reference value: 0.027 deltaA/min); details: Homo sapiens
[14] = compound: COc1cc(/C=C/C(=O)Nc2ccccc2)ccc1OCCCCCCN1CCCCC1; assay: Mixed type inhibition of acetylcholinesterase (unknown origin) assessed as enzyme Vmax at 0.18 uM using acetylthiocholine iodide as substrate by Michaelis-Menten plot analysis (reference value: 0.027 deltaA/min); details: Homo sapiens

Cholinesterase, sequence (P06276 whole entry): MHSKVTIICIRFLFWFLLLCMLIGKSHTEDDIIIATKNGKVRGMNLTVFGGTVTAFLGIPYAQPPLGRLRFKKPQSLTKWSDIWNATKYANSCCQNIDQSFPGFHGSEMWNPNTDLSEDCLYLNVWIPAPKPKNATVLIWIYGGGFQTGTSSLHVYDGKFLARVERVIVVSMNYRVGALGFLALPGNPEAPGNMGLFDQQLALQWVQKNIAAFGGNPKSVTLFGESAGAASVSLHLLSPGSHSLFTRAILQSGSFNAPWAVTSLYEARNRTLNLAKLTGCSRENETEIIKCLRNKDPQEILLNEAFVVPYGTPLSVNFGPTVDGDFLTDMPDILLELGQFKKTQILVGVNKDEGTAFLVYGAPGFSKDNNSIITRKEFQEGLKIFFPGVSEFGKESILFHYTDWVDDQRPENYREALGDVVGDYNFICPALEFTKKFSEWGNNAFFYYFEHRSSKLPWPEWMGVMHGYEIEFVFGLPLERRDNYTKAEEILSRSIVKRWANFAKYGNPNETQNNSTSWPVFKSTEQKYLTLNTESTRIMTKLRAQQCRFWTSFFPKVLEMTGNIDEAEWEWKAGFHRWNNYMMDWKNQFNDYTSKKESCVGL

Molecule | logD [1] | Ratio IC50 [2] | Ki [3] [nM] | IC50 [4] [nM] | IC50 [5] [nM] | IC50 [6] [nM] | Ki [7] [nM] | Ratio IC50 [8] | Vmax [9] [deltaA/min] | Km [10] [mM] | Km [11] [mM] | Km [12] [mM] | Vmax [13] [deltaA/min] | Vmax [14] [deltaA/min]
COc1cc(/C=C/C(=O)Nc2ccccc2)ccc1OCCCCCCN1CCCCC1 | 1.77 | 18.3 | 480 | 710 | > 500000 | 13000 | 920 | 15 | – | – | – | – | – | –
B1 | – | – | – | – | – | – | – | – | 0.015 | 6.69 | 8.85 | 7.71 | 0.019 | 0.023
